In ChEMBL document CHEMBL3860041, “Synthesis, biological evaluation and molecular modeling study of some new methoxylated 2-benzylthio-quinazoline-4(3H)-ones as nonclassical antifolates” (Bioorg Med Chem Lett, 2016):

Assays:
[1] = Growth inhibition of human breast cancer cells after 48 hrs by SRB assay; format: functional; conditions: Cancer cell lines
Summary of the method: (§1)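 Follow-up NCI panel testing over a 5-log dose range for each cell line. GI50, TGI and LC50 were monitored, with 5-fluorouracil run as the positive control. Values are grouped by tumour subpanel.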

[2] = Growth inhibition of human ACHN cells at 10 uM after 48 hrs by SRB assay relative to control; format: functional; conditions: read-out: GI
Summary of the method: (§2)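 NCI 60-cell-line panel, nine tumor subpanels; compounds tested at a single dose of 10 μM in the primary screen.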

[3] = Growth inhibition of human CNS cancer cells after 48 hrs by SRB assay; format: functional; conditions: Cancer cell lines
Summary of the method: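 Five-log dose range against NCI tumor cell lines, monitoring GI50, TGI and LC50 for each cell line; MG-MID values derived across the panel; 5-fluorouracil positive control.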

[4] = Growth inhibition of human HT-29 cells at 10 uM after 48 hrs by SRB assay relative to control; format: functional; conditions: HT-29, 48 h, read-out: GI; summary of the method: as §2
[5] = system: Cancer cell lines; experiment: Potency index, ratio of 5-fluorouracil GI50 to compound GI50 for human renal cancer cells; format: functional
Summary of the method: (§3)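 GI50 for each cell line came from NCI panel testing over a 5-log dose range, with 5-fluorouracil tested alongside as the reference drug. The index relates the 5-fluorouracil GI50 to the compound GI50 within each tumour subpanel.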

[6] = system: Cancer cell lines; experiment: Potency index, ratio of 5-fluorouracil GI50 to compound GI50 for human CNS cancer cells; format: functional; summary of the method: as §3
[7] = system: Cancer cell lines; experiment: Potency index, ratio of 5-fluorouracil GI50 to compound GI50 for human prostate cancer cells; format: functional; summary of the method: as §3
[8] = Growth inhibition of human MOLT4 cells at 10 uM after 48 hrs by SRB assay relative to control; format: functional; conditions: MOLT-4, 48 h, read-out: GI; summary of the method: as §2
[9] = Growth inhibition of human UACC257 cells at 10 uM after 48 hrs by SRB assay relative to control; format: functional; conditions: UACC-257, 48 h, read-out: GI
Summary of the method: (§4)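 Primary screen across the full NCI 60 human tumour cell line panel, which covers nine tumour subpanels. A single dose of 10 μM was applied to each line, and growth was recorded for each cell line.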

[10] = Growth inhibition of human OVCAR3 cells at 10 uM after 48 hrs by SRB assay relative to control; format: functional; conditions: OVCAR-3, 48 h, read-out: GI; summary of the method: as §2
[11] = Growth inhibition of human MCF7 cells at 10 uM after 48 hrs by SRB assay relative to control; format: functional; conditions: MCF7, 48 h, read-out: GI; summary of the method: as §2
[12] = Growth inhibition of human prostate cancer cells after 48 hrs by SRB assay; format: functional; conditions: Cancer cell lines; summary of the method: as §1
[13] = Growth inhibition of human BT549 cells at 10 uM after 48 hrs by SRB assay relative to control; format: functional; conditions: BT-549, 48 h, read-out: GI; summary of the method: as §2
[14] = Growth inhibition of human HOP92 cells at 10 uM after 48 hrs by SRB assay relative to control; format: functional; conditions: HOP-92, 48 h, read-out: GI; summary of the method: as §2
[15] = Growth inhibition of human HCT116 cells at 10 uM after 48 hrs by SRB assay relative to control; format: functional; conditions: HCT-116, 48 h, read-out: GI; summary of the method: as §2
[16] = Growth inhibition of human K562 cells at 10 uM after 48 hrs by SRB assay relative to control; format: functional; conditions: K562, 48 h, read-out: GI; summary of the method: as §2
[17] = Growth inhibition of human LOXIMVI cells at 10 uM after 48 hrs by SRB assay relative to control; format: functional; conditions: LOX IMVI, read-out: GI; summary of the method: as §2
[18] = Growth inhibition of human UACC62 cells at 10 uM after 48 hrs by SRB assay relative to control; format: functional; conditions: UACC-62, 48 h, read-out: GI; summary of the method: as §4
[19] = Growth inhibition of human SF268 cells at 10 uM after 48 hrs by SRB assay relative to control; format: functional; conditions: SF-268, 48 h, read-out: GI; summary of the method: as §2
[20] = Growth inhibition of human Caki1 cells at 10 uM after 48 hrs by SRB assay relative to control; format: functional; conditions: CAKI-1, 48 h, read-out: GI; summary of the method: as §2
[21] = Growth inhibition of human UO31 cells at 10 uM after 48 hrs by SRB assay relative to control; format: functional; conditions: UO-31, 48 h, read-out: GI; summary of the method: as §4
[22] = Growth inhibition of human RPMI8226 cells at 10 uM after 48 hrs by SRB assay relative to control; format: functional; conditions: RPMI-8226, 48 h, read-out: GI; summary of the method: as §2
[23] = Growth inhibition of human SW620 cells at 10 uM after 48 hrs by SRB assay relative to control; format: functional; conditions: SW-620, 48 h, read-out: GI; summary of the method: as §4
[24] = Growth inhibition of human NCI-H23 cells at 10 uM after 48 hrs by SRB assay relative to control; format: functional; conditions: NCI-H23, 48 h, read-out: GI; summary of the method: as §2
[25] = biological target: T1, Dihydrofolate reductase (Bos taurus, UniProt P00376); experiment: Inhibition of bovine liver DHFR preincubated for 2 mins followed by addition of FH2 as substrate and NADPH
T1 sequence (P00376 whole entry): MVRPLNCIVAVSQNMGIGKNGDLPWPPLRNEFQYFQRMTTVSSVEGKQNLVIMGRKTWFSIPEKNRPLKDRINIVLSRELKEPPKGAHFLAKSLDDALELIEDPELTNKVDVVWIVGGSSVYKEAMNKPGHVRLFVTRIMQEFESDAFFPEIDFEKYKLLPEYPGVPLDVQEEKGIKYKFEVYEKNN

[26] = Growth inhibition of human leukemia cells after 48 hrs by SRB assay; format: functional; conditions: Leukemia cell; summary of the method: as §1
[27] = Growth inhibition of human OVCAR4 cells at 10 uM after 48 hrs by SRB assay relative to control; format: functional; conditions: OVCAR-4, 48 h, read-out: GI; summary of the method: as §2
[28] = Growth inhibition of human SK-MEL-28 cells at 10 uM after 48 hrs by SRB assay relative to control; format: functional; conditions: SK-MEL-28, 48 h, read-out: GI; summary of the method: as §4
[29] = Growth inhibition of human IGROV1 cells at 10 uM after 48 hrs by SRB assay relative to control; format: functional; conditions: IGROV-1, 48 h, read-out: GI; summary of the method: as §2
[30] = Growth inhibition of human SR cells at 10 uM after 48 hrs by SRB assay relative to control; format: functional; conditions: read-out: GI; summary of the method: as §4
[31] = system: Cancer cell lines; experiment: Potency index, ratio of 5-fluorouracil GI50 to compound GI50 for human breast cancer cells; format: functional; summary of the method: as §3

COc1cc2nc(SCc3cc(OC)c(OC)c(OC)c3)n(Cc3ccccc3)c(=O)c2cc1OC
GI50 [1]: 2.5 µM
LC50 [1]: 99.3 µM
TGI [1]: 47.4 µM
inhibition of growth at 10 µM [2]: 60.8%
GI50 [3]: 3.4 µM
LC50 (lethal concentration, 50% net cell kill) [3]: 80.6 µM
TGI [3]: 24.5 µM
inhibition of growth at 10 µM [4]: 89.4%
RatioGI50 [5]: 2 - 10
RatioGI50 [6]: 2 - 10
RatioGI50 [7]: 2 - 10
inhibition of growth at 10 µM [8]: 83.3%
inhibition of growth at 10 µM [9]: 36.7%
inhibition of growth at 10 µM [10]: 93.8%
inhibition of growth at 10 µM [11]: 89.9%
GI50 [12]: 4 µM
LC50 (concentration killing 50% of cells) [12]: > 100 µM
TGI [12]: > 100 µM
inhibition of growth at 10 µM [13]: 83.2%
inhibition of growth at 10 µM [14]: 37.4%
inhibition of growth at 10 µM [15]: 85.4%
inhibition of growth at 10 µM [16]: 89.8%
inhibition of growth at 10 µM [17]: 62.3%
inhibition of growth at 10 µM [18]: 76.6%
inhibition of growth at 10 µM [19]: 62.2%
inhibition of growth at 10 µM [20]: 74.3%
inhibition of growth at 10 µM [21]: 65.3%
inhibition of growth at 10 µM [22]: 45.3%
inhibition of growth at 10 µM [23]: 66.6%
inhibition of growth at 10 µM [24]: 79.6%
IC50 [25]: 2 µM
GI50 [26]: 1.9 µM
TGI [26]: > 100 µM
CC50 ([26]; read-out: LC50 (the source's name)): > 100 µM
inhibition of growth at 10 µM [27]: 55.8%
inhibition of growth at 10 µM [28]: 60.8%
inhibition of growth at 10 µM [29]: 60.8%
inhibition of growth at 10 µM [30]: 93.8%
RatioGI50 [31]: 2 - 10
